# Experimental data as given in ChEMBL document CHEMBL4007410, “Fluorinated Chaperone-β-Cyclodextrin Formulations for β-Glucocerebrosidase Activity Enhancement in Neuronopathic Gaucher Disease” (J Med Chem, 2017).
# pKi: −log10 of the molar value. The source made the active and inactive calls. No cut-off for these calls is given here.
# Target: T1, Lysosomal acid glucosylceramidase (Homo sapiens, UniProt P04062)
# T1 sequence (P04062 whole entry): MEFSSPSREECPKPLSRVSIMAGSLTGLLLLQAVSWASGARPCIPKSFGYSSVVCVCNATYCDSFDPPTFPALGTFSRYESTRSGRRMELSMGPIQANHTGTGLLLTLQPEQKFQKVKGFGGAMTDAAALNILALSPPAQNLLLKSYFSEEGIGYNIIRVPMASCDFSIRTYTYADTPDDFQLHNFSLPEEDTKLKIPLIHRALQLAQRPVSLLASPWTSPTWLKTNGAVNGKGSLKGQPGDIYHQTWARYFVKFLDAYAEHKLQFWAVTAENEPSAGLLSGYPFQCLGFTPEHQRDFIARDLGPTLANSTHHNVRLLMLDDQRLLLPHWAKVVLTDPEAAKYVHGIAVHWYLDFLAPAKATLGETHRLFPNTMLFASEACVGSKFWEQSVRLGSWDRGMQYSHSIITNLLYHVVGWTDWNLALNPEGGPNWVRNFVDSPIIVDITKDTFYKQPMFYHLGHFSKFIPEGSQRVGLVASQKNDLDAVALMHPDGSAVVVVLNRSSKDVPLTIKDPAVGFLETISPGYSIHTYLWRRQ
# Assay: Inhibition of human GCase assessed as formation of 4-methylumbelliferone from […] at pH 5 by luminescence spectrophotometry
row,pKi,SMILES
1,4.10,O=C(CCC(F)(F)C(F)(F)C(F)(F)C(F)(F)F)NCCCCCCCCCNC(=S)N1[C@@H]2CO[C@H]1[C@H](O)[C@@H](O)[C@@H]2O
2,4.49,O=C(CCC(F)(F)C(F)(F)C(F)(F)C(F)(F)C(F)(F)C(F)(F)F)NCCCCCCCCCNC(=S)N1[C@@H]2CO[C@H]1[C@H](O)[C@@H](O)[C@@H]2O
3,4.68,O=C(CCC(F)(F)C(F)(F)C(F)(F)C(F)(F)F)NCCCCNC(=S)N1[C@@H]2CO[C@H]1[C@H](O)[C@@H](O)[C@@H]2O
4,4.05,O=C(CCC(F)(F)C(F)(F)C(F)(F)C(F)(F)C(F)(F)C(F)(F)F)NCCCCNC(=S)N1[C@@H]2CO[C@H]1[C@H](O)[C@@H](O)[C@@H]2O

# Target: T2, Lysosomal alpha-mannosidase (Homo sapiens) (UniProt O00754)
# T2 sequence (whole entry): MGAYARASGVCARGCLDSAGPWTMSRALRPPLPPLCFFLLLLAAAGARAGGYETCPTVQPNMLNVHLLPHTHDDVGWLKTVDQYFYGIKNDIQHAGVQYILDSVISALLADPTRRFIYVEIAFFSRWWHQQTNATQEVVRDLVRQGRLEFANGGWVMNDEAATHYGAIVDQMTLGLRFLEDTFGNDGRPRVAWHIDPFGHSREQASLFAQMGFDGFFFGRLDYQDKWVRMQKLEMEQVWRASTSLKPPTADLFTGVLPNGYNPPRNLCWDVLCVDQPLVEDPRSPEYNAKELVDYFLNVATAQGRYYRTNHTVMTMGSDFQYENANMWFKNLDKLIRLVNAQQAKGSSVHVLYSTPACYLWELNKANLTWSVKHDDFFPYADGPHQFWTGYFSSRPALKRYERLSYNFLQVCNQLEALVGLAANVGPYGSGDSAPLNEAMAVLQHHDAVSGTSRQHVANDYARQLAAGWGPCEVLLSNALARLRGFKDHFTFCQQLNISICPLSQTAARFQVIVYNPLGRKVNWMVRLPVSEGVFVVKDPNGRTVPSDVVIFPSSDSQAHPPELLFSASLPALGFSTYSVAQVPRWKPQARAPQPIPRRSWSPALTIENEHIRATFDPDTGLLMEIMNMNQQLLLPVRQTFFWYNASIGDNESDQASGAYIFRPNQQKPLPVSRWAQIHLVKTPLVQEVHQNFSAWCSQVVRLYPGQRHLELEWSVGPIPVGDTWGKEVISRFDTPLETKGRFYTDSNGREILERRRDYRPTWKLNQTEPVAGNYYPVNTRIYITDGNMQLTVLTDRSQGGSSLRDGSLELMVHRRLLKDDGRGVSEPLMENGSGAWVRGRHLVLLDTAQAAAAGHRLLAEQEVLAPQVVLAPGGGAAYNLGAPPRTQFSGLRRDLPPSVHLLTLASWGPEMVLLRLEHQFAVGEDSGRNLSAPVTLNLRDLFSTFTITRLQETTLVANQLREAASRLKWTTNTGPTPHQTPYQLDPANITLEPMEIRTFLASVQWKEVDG
# Assay: Inhibition of human lysosomal alpha-mannosidase assessed as formation of 4-methylumbelliferone from 4-methylumbelliferyl alpha-D-glucopyranoside up to 200 uM by luminescence spectrophotometry
# Outline: (§1)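 Cells were scraped into ice-cold water (10⁶ cells/mL), sonicated and centrifuged, and protein was quantified. Lysate in 0.1% Triton X-100 was incubated at 37 °C with the matching 4-MU-conjugated glycoside in 0.1 M citrate, pH 4.5, with increasing chaperone or βCD-complex concentrations up to 200 μM. Reactions were stopped with glycine-NaOH, pH 10.7, and read at ex 340/em 460 nm.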
row,inhibition,SMILES
1,inactive,O=C(CCC(F)(F)C(F)(F)C(F)(F)C(F)(F)F)NCCCCCCCCCNC(=S)N1[C@@H]2CO[C@H]1[C@H](O)[C@@H](O)[C@@H]2O
2,inactive,O=C(CCC(F)(F)C(F)(F)C(F)(F)C(F)(F)C(F)(F)C(F)(F)F)NCCCCCCCCCNC(=S)N1[C@@H]2CO[C@H]1[C@H](O)[C@@H](O)[C@@H]2O
3,inactive,O=C(CCC(F)(F)C(F)(F)C(F)(F)C(F)(F)F)NCCCCNC(=S)N1[C@@H]2CO[C@H]1[C@H](O)[C@@H](O)[C@@H]2O
4,inactive,O=C(CCC(F)(F)C(F)(F)C(F)(F)C(F)(F)C(F)(F)C(F)(F)F)NCCCCNC(=S)N1[C@@H]2CO[C@H]1[C@H](O)[C@@H](O)[C@@H]2O

# Target: T3, Beta-mannosidase (Homo sapiens) (UniProt O00462)
# T3 sequence (whole entry): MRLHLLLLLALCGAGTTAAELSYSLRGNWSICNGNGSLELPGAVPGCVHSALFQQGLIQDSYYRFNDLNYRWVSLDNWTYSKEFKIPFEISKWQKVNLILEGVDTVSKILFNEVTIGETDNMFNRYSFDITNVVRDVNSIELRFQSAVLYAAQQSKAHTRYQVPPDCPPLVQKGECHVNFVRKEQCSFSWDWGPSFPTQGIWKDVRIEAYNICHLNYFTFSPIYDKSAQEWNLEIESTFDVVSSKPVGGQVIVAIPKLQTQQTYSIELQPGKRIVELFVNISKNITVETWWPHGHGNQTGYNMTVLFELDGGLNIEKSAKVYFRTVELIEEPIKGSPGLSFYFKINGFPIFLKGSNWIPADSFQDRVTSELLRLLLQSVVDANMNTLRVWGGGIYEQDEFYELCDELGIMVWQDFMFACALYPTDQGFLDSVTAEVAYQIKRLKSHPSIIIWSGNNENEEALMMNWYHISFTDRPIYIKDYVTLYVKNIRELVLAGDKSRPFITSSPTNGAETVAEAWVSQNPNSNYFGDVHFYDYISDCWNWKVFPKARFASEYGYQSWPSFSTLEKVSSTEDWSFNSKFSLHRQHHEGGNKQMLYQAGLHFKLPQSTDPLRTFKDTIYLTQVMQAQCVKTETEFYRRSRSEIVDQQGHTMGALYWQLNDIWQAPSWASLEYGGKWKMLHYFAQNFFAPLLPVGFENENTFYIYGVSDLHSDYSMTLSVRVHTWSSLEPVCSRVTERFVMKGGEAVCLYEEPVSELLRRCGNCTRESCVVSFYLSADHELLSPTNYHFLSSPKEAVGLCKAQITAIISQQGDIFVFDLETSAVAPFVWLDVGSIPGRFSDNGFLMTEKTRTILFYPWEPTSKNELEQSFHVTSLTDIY
# Assay: Inhibition of human lysosomal beta-mannosidase assessed as formation of 4-methylumbelliferone from 4-methylumbelliferyl alpha-D-glucopyranoside up to 200 uM by luminescence spectrophotometry
# Outline: as §1
row,inhibition,SMILES
1,inactive,O=C(CCC(F)(F)C(F)(F)C(F)(F)C(F)(F)F)NCCCCCCCCCNC(=S)N1[C@@H]2CO[C@H]1[C@H](O)[C@@H](O)[C@@H]2O
2,inactive,O=C(CCC(F)(F)C(F)(F)C(F)(F)C(F)(F)C(F)(F)C(F)(F)F)NCCCCCCCCCNC(=S)N1[C@@H]2CO[C@H]1[C@H](O)[C@@H](O)[C@@H]2O
3,inactive,O=C(CCC(F)(F)C(F)(F)C(F)(F)C(F)(F)F)NCCCCNC(=S)N1[C@@H]2CO[C@H]1[C@H](O)[C@@H](O)[C@@H]2O
4,inactive,O=C(CCC(F)(F)C(F)(F)C(F)(F)C(F)(F)C(F)(F)C(F)(F)F)NCCCCNC(=S)N1[C@@H]2CO[C@H]1[C@H](O)[C@@H](O)[C@@H]2O

# Tested on: Aspergillus niger
# Assay: Inhibition of Aspergillus niger amyloglucosidase at 2 mM using beta-D-glycopyranoside after 10 to 30 mins in presence of beta-cyclodextrin by spectrophotometry
# Outline: (§2)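 Commercial glycosidases were assayed with o-nitrophenyl (E. coli β-galactosidase) or p-nitrophenyl glycoside substrate near KM. Buffer was phosphate, or phosphate-citrate for mannosidases and amyloglucosidase, at each enzyme's optimal pH. Enzyme was added last. Incubation ran 10-30 min at 37 °C (55 °C for amyloglucosidase), then was quenched with 1 M Na2CO3 and read at A405. Free compounds were tested up to 1 mM; 1:1 βCD complexes up to 2 mM.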
row,inhibition,SMILES
1,inactive,O=C(CCC(F)(F)C(F)(F)C(F)(F)C(F)(F)F)NCCCCCCCCCNC(=S)N1[C@@H]2CO[C@H]1[C@H](O)[C@@H](O)[C@@H]2O
2,inactive,O=C(CCC(F)(F)C(F)(F)C(F)(F)C(F)(F)C(F)(F)C(F)(F)F)NCCCCCCCCCNC(=S)N1[C@@H]2CO[C@H]1[C@H](O)[C@@H](O)[C@@H]2O
3,inactive,O=C(CCC(F)(F)C(F)(F)C(F)(F)C(F)(F)F)NCCCCNC(=S)N1[C@@H]2CO[C@H]1[C@H](O)[C@@H](O)[C@@H]2O
4,inactive,O=C(CCC(F)(F)C(F)(F)C(F)(F)C(F)(F)C(F)(F)C(F)(F)F)NCCCCNC(=S)N1[C@@H]2CO[C@H]1[C@H](O)[C@@H](O)[C@@H]2O

# Tested on: Escherichia coli
# Assay: Inhibition of Escherichia coli beta-galactosidase 2 mM using beta-D-glycopyranoside after 10 to 30 mins in presence of beta-cyclodextrin by spectrophotometry
# Outline: as §2
row,inhibition,SMILES
1,inactive,O=C(CCC(F)(F)C(F)(F)C(F)(F)C(F)(F)F)NCCCCCCCCCNC(=S)N1[C@@H]2CO[C@H]1[C@H](O)[C@@H](O)[C@@H]2O
2,inactive,O=C(CCC(F)(F)C(F)(F)C(F)(F)C(F)(F)C(F)(F)C(F)(F)F)NCCCCCCCCCNC(=S)N1[C@@H]2CO[C@H]1[C@H](O)[C@@H](O)[C@@H]2O
3,inactive,O=C(CCC(F)(F)C(F)(F)C(F)(F)C(F)(F)F)NCCCCNC(=S)N1[C@@H]2CO[C@H]1[C@H](O)[C@@H](O)[C@@H]2O
4,inactive,O=C(CCC(F)(F)C(F)(F)C(F)(F)C(F)(F)C(F)(F)C(F)(F)F)NCCCCNC(=S)N1[C@@H]2CO[C@H]1[C@H](O)[C@@H](O)[C@@H]2O
